Rows were chosen to be rich in hits. Some 3.4% of all compounds tested hit in one or more screens of this group.
SIRT5 inh = SIRT5 desuccinylase inhibitors, primary screen, biochemical, fluorescence imaging, single point, set 5. NAD-dependent protein deacylase sirtuin-5, mitochondrial (Homo sapiens), Q9NXA8. Purified SirT5, succinyl-peptide AMC, trypsin-coupled fluorescence. inhibition, % at 15 µM. 330,000 tested, 1.1% active. AID 652115, 2013; in the data active = inhibition above about 15%
Target sequence (Q9NXA8 whole entry, looked up): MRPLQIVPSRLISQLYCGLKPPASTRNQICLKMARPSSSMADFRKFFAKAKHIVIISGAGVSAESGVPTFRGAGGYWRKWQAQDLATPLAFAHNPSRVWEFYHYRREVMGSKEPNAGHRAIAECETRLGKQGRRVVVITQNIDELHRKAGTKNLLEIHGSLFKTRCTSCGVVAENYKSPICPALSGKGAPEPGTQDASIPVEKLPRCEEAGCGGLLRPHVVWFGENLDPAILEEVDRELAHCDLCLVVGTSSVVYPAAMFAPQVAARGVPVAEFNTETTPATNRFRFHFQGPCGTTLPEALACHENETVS
E-selectin induc = E-selectin induction in HUVECs, primary screen, imaging, HUVEC, immunofluorescence imaging, single point; normalized: neutral wells 0, TNF-alpha wells 100; P16581; activation, % at 7.58 µM; 260,000 tested, 0.37% active;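 active = mean E-selectin-positive cell signal at least 10% of the positive control, reached in at least 60% of replicates, without over 20% cell loss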
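Test system: HUVEC | Signal: Immunofluorescence imaging | Read-out: Percent E-selectin-positive cells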
rRNA inh HTS = reduced GFP signal of wild-type E. coli, primary screen, bacterial rRNA inhibitor project, GFP/RFP fluorescence, OD600, single point; E. coli WT GFP vs humanized-ribosome RFP mutants, 24 h; hits give low values; DMSO median 0, no signal -100; GFP signal change (wild-type ribosome), % (test concentration not listed); 350,000 tested, 1.6% active;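 active = significant combined selectivity score with lowered wild-type GFP, culture density cut under 30%, mutant RFP and density less affected; inactive = any of these conditions unmet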
ERAP1 inh = human ERAP1 aminopeptidase inhibitors, primary screen, biochemical, single point, plate reader. Endoplasmic reticulum aminopeptidase 1 (Homo sapiens), Q9NZ08. recombinant ERAP1, Leu-AMC fluorescence, 60 min. inhibition, % at 10.7 µM. 340,000 tested, 0.15% active;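 active = mean replicate inhibition of at least 30%, or all replicates individually reaching that 30% level; inactive = mean below 30% and not every replicate reaching it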;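 also: 0% = neutral control wells and 100% = L-leucinethiol positive control wells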
MLL AF4-AF9 inh = inhibitors of AF4 peptide binding to AF9, primary screen, biochemical, AlphaScreen, biotin-AF4 peptide, FLAG-AF9, single point | Protein AF-9 (Homo sapiens), P42568 | 350,000 tested, 0.47% active | inhibition, % at 10 µM | AID 651704, 2012;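 active = every replicate reaching a set inhibition limit, whatever the replicate mean, cut at about 25% in these data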;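 also: 0% = plate neutral control median and 100% = total signal loss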
S100A4 inh HTS = inhibitors of S100A4-myosin IIA peptide binding, primary screen, biochemical, fluorescence polarization, TAMRA-MyoIIA peptide. Protein S100-A4 (Homo sapiens), P26447. inhibition, % at 10.7 µM. 360,000 tested, 0.14% active. AID 652163, 2013;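 active = mean inhibition of at least 70% across replicates, with every replicate also reaching that level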
Target sequence (P26447 whole entry, looked up): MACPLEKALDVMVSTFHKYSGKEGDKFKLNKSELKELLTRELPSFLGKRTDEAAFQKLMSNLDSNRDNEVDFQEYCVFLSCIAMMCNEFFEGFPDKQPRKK
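Compound dosing: one dose per compound; test system: human S100A4 monomer with TAMRA-labelled myosin IIA peptide; probe or stimulus: TAMRA-labelled myosin IIA heavy-chain peptide probe, 5 nM; medium: HEPES buffer with Ca2+, pH 7.2; schedule: 5 min incubation before reading; benchmarks: neutral control DMSO, positive control TFP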
Starred values were filed as active, the others as inactive; ? = inconclusive; / = not tested or not shown.

SMILES	SIRT5 inh	E-selectin induc	rRNA inh HTS	ERAP1 inh	MLL AF4-AF9 inh	S100A4 inh HTS
CCN(CC)NC(=O)Nc1ccccc1	/	/	14	5	1	3
CCN(CC)c1ccc(NC(=O)Nc2ccccc2)cc1	-5	/	8	-3	25*	-15
Cc1cccc(NC(=S)NCCSc2ccc(Cl)cc2)c1	-4	-1	-37*	-4	0	4
C[C@@H]1CN([C@H](C)CO)C(=O)c2cc(NC(=O)Nc3ccc4c(c3)OCO4)ccc2O[C@@H](C)CCCCO[C@H]1CN(C)S(=O)(=O)c1cccs1	18*	0	-2	0	5	-11
Cc1ccc(NC(=O)CCC(=O)c2cccs2)cc1F	101*	0	5	0	-3	-5
O=C(c1ccccc1F)N1C[C@H]2[C@@H](c3ccccc31)[C@@H](CO)N2C(=O)c1ccncc1	1	0	4	-2	1	16
CC=Cc1ccc2n(c1=O)C[C@@H]1[C@@H](CO)[C@H](C(=O)NCCc3cn(C)cn3)[C@H]2N1C(=O)CC1CC1 (mixture of isomers)	-14	1	4	1	-4	2
O=C(CC(C(=O)O)c1c[nH]c2ccccc12)c1ccccc1 (centres undefined)	17*	/	14	-1	-1	-5
COC(=O)c1c(Oc2nc(OC)cc(OC)n2)cccc1Oc1nc(OC)cc(OC)n1	-5	/	6	2	-18	-2
Cc1cc(C)c2nc(N3CCC(C(=O)N4CCCC4)CC3)sc2c1	1	/	-25*	1	5	-1
CCC(=O)Nc1ccc(NC(=O)CSc2nnc(-c3ccco3)n2C)cc1	/	0	2	2	0	-1
C/C=C/c1ccc2c(c1)O[C@@H](CN(C)Cc1ccc(C(=O)O)cc1)[C@H](C)CN([C@H](C)CO)S2(=O)=O	1	0	-6	2	4	5
CSc1ccc(C(=O)NCC2CCN(C(=O)C(=O)c3cc4ccccc4o3)CC2)cc1	/	0	-14*	3	0	1
O=C1Nc2cccc3c2N(CCC3)C2=C1CCC2	1	-1	10	3	5	1
CO[C@@H]1CN(C)C(=O)c2ccc(NC(C)=O)cc2OC[C@@H](C)N(Cc2ccccc2C(=O)O)C[C@H]1C	-2	3	0	-2	-2	-7
C[C@H]1CN([C@@H](C)CO)C(=O)c2cc(-c3ccccc3F)cnc2O[C@H]1CN(C)C(=O)CN(C)C	-5	0	1	-2	-3	-36
O=C(O)c1cc(O)c2c(c1)C(=O)c1cccc(O)c1C2=O	18*	-2	/	6	-16	1
N#Cc1cccc(CN2CCC(=O)N([C@H](CO)Cc3ccccc3)CC2)c1	/	1	11	-1	44*	2
CCOc1cccc(C(=O)NC2CCCCC2)c1	22*	/	1	-2	2	0
C[C@H]1CN([C@@H](C)CO)C(=O)c2cc(NC(=O)CCN3CCOCC3)ccc2O[C@H]1CN(C)Cc1ccccc1	-4	0	3	1	0	-4
Cc1ccc(-c2cnc3c(c2)C(=O)N([C@H](C)CO)C[C@H](C)[C@H](CN(C)S(C)(=O)=O)O3)cc1	-5	0	2	0	-7	8
Clc1ccc(Nc2ccc(Cl)nn2)cc1	4	/	8	/	1	2
CC(C)=CC(=O)OCc1cc([N+](=O)[O-])cc2c1OCOC2	-5	/	-16*	0	-1	-6
COc1cccc(C(=O)N2CCN(Cc3cccc(F)c3)CC2)c1	-4	/	10	2	/	-2
COc1ccc(S(=O)(=O)N(C)C[C@@H]2Oc3cc(C#CC4CCCCC4)ccc3S(=O)(=O)N([C@H](C)CO)C[C@H]2C)cc1	0	0	4	-2	2	8
SMILES	SIRT5 inh	E-selectin induc	rRNA inh HTS	ERAP1 inh	MLL AF4-AF9 inh	S100A4 inh HTS
O=[N+]([O-])c1ccc(/C=N/N2CCN(Cc3ccccc3)CC2)cc1	1	0	-16*	0	?	-1
C[C@@H]1CN([C@H](C)CO)C(=O)c2ccccc2-c2ccccc2CO[C@H]1CN(C)C(=O)Oc1ccccc1	6	0	0	-4	6	94*
Cc1ccc(CNC(=O)CNC(=O)[C@@H]2Cc3ccccc3CN2)cc1	37*	0	5	-5	3	0
COc1ccccc1N(C(=O)c1snc(C(N)=O)c1N)C(C(=O)NCc1ccccc1)c1ccc(C)o1 (centres undefined)	0	33*	3	-3	1	-2
C[C@H](CO)N1C[C@H](C)[C@H](CN(C)Cc2ccc(C(F)(F)F)cc2)Oc2ccc(NC(=O)Cc3cn(C)c4ccccc34)cc2CC1=O	4	228*	0	-1	-3	-6
C[C@@H]1CN([C@H](C)CO)S(=O)(=O)c2ccc(C3=CCCC3)cc2O[C@H]1CN(C)S(=O)(=O)c1ccc(F)cc1	4	0	-2	-1	-1	6
CCN(CCO)c1ccc(N=Nc2cc(C)[nH]n2)cc1	6	/	-21*	0	2	1
C[C@H]1CCCCO[C@@H](CN(C)Cc2ccc3c(c2)OCO3)[C@@H](C)CN([C@@H](C)CO)C(=O)c2cc(N(C)C)ccc2O1	-6	/	-3	2	20	7
CC(C)(C)C(=O)O/N=C(\N)c1ccc([N+](=O)[O-])s1	-1	3	10	1	/	-6
COc1ccc(C(=O)Nc2ccc(C)cc2C(=O)c2ccccc2)cc1	-2	/	-19*	-7	14	-1
CO[C@H]1CN(C)C(=O)c2cc(NC(=O)c3ccc(F)cc3)ccc2OC[C@@H](C)N(Cc2cocn2)C[C@@H]1C	/	0	1	/	/	/
Cc1ccc(/C=C/C(=O)N(Cc2cccs2)C2CCS(=O)(=O)C2)cc1 (centres undefined)	-3	0	-29*	-2	3	14
C[C@@H]1CN([C@@H](C)CO)C(=O)Cc2cc(NC(=O)c3ccncc3)ccc2O[C@@H]1CN(C)S(=O)(=O)c1ccc(Cl)cc1	-4	0	0	/	0	/
COc1ccc2c3c(n(C)c2c1)[C@H](CO)N(C(=O)Nc1ccc(F)cc1)CC31CCN(C)CC1	/	0	1	-6	1	-11

Compound activity deposited in PubChem by Broad Institute.
